Among the data in ChEMBL document CHEMBL1147668, “New 2-alkylidene 1alpha,25-dihydroxy-19-norvitamin D3 analogues of high intestinal activity: synthesis and biological evaluation of 2-(3'-alkoxypropylidene) and 2-(3'-hydroxypropylidene) derivatives” (J Med Chem, 2006) are ED50 and Activity values, retold here.

“And” between values parts separate entries of the source, which are not always exact repeats. Identical values can stand only once. The source made the active and inactive calls. The calls are words filed in the database; no cut-off is given here.

The target in test [1] is T1, Vitamin D3 receptor (Homo sapiens) (UniProt P11473).
T1 sequence (whole entry): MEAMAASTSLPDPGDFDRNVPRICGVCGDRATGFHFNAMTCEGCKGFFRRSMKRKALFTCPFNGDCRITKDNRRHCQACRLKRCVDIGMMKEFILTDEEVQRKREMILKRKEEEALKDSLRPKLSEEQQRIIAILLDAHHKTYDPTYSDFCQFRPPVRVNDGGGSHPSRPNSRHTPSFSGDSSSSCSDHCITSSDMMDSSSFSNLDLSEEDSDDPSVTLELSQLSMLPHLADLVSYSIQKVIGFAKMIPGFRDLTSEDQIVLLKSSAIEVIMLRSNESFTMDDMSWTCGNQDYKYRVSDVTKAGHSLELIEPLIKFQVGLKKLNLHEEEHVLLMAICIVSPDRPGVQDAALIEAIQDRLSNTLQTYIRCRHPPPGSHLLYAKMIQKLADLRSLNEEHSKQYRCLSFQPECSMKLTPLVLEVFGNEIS
In words: Induction of differentiation of human HL60 promyelocytes to monocytes. Type of test: functional.

Test [2] deals with T2, Vitamin D3 receptor (Rattus norvegicus) (UniProt P13053).
T2 sequence (whole entry): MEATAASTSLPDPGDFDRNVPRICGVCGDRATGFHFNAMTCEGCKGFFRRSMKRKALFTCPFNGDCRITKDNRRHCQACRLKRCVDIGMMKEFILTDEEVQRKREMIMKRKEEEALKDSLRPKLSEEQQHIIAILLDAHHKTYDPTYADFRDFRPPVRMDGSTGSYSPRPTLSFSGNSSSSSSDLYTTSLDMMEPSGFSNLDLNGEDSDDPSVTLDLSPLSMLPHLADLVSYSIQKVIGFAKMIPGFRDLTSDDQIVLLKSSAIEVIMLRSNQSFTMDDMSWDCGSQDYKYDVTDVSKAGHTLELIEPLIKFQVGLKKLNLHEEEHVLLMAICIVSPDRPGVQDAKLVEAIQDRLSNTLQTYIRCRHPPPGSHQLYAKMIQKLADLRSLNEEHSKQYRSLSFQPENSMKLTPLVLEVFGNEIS
In words: Induction of vitamin D mediated transactivation in rat ROS17/2.8 cell luciferase assay. The class given is functional. In short, it runs like this: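 ROS 17/2.8 cells stably carrying a 24-hydroxylase promoter-luciferase reporter were dosed over a concentration range. Luciferase was measured by luminometer 16 h later.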

The next test concerns Mus musculus. Briefly: Increase of calcium level in po dosed CD1 mouse serum. Type of test: functional, organism-based. In short, it runs like this:
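Female CD-1 mice, 6-7 weeks, on 0.47% Ca diet, acclimated 5-7 days. Single gastric gavage dose formulated in Neobee oil with 5% ethanol at 4 mL/kg. Serum calcium measured by atomic absorption at several timepoints after dosing, including day 3.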

The test system of test [3] is Rattus norvegicus. In words: Calcium mobilization in vitamin D deficient ip dosed Sprague-Dawley rat bone. The class given is functional, organism-based. The method, boiled down:
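Rats depleted of vitamin D and kept on 0.02% Ca diet; four consecutive daily ip doses in 0.1 mL 1,2-propanediol/ethanol (95:5). Serum drawn 24 h after last dose; calcium by atomic absorption with 0.1% lanthanum chloride; rise in serum calcium taken as bone calcium mobilization.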

The test system of test [4] is Rattus norvegicus. Briefly: Calcium mobilization in vitamin D deficient ip dosed Sprague-Dawley rat.

As for `COCOCCC=C1[C@H](O)CC(=C/C=C2\CCC[C@@]3(C)C2CCC3[C@H](C)CCCC(C)(C)O)C[C@H]1O` (stereo partly drawn), the figures for the ED50 in test [1] and in test [2] were 4.7 nM and 3.8 nM, respectively. For the same compound, the result with Mus musculus, with Rattus norvegicus [3] and in the test on Rattus norvegicus [4] was Active.

Take `C[C@H](CCCC(C)(C)O)C1CCC2/C(=C/C=C3C[C@@H](O)C(=CCCO)[C@H](O)C3)CCC[C@@]21C` (stereo partly drawn): the ED50 in test [1] was 3 nM and 1.3 nM; in test [2] it was 0.042 nM. The result with Mus musculus, with Rattus norvegicus [3] and in the test on Rattus norvegicus [4] was Active.

Compound `C[C@@H](CCCC(C)(C)O)C1CCC2/C(=C/C=C3C[C@@H](O)C(=CCCO)[C@H](O)C3)CCC[C@@]21C` (stereo partly drawn) gave an ED50 in test [2] of 0.0065 nM. For the same compound, the outcome in the test on Rattus norvegicus [3] and in the test with Rattus norvegicus [4] was Active.
